Experimental data collected from several papers.
Compare with care: the assays were run in different laboratories.
CDK19: Cyclin-dependent kinase 19 (CDK19, Homo sapiens, UniProt Q9BWU1)
CDK19 with cyclin C: Cyclin-dependent kinase 19, with cyclin C (CDK19, Homo sapiens, UniProt Q9BWU1)

Structure (SMILES) | target | observed | mode | technique | tested at | quantity | value
C[C@@H]1CCN(c2nccc(-c3cnn4ncccc34)n2)C1 | CDK19 | binding | – | – | 1 µM | remaining binding | 97%
Cc1sc(C(=O)NC2COC2)cc1-n1cc(NC(=O)Nc2c(F)cccc2Cl)cn1 | CDK19 with cyclin C | enzyme activity | inhibitor | – | 10 µM | remaining activity | 98.1%
CC(C)(C)c1nc2c(s1)c1nc(N)ncc1c1ccc(NS(=O)(=O)c3c(F)cccc3F)c(F)c12 | CDK19 with cyclin C | enzyme activity | inhibitor | radiometric | 1 µM | remaining activity | 98%
C[C@@H]1CN(c2ccc3ncc(-c4ccc5[nH]nc(C6CC6)c5c4)n3n2)C[C@H](C)O1 | CDK19 | binding | – | competition with immobilised ligand | 0.5 µM | remaining binding | 13%
F[C@@H]1CCN(c2nccc(-c3cnn4ncccc34)n2)C1 | CDK19 | binding | – | – | 1 µM | remaining binding | 100%
CC(C)(C)c1nc(-c2cccc(NS(=O)(=O)c3c(F)cccc3F)c2F)c(-c2ccnc(N)n2)s1 | CDK19 with cyclin C | enzyme activity | inhibitor | radiometric | 1 µM | remaining activity | 94%
Cc1ccc(C(=O)Nc2ccc(CN3CCN(C)CC3)c(C(F)(F)F)c2)cc1C#Cc1cnc2cccnn12 | CDK19 | enzyme activity | inhibitor | – | 23.5 nM | remaining activity | 31%
CN1CCN(C(=O)c2ccc3cc(CCNc4ccnc5ccc(C#N)cc45)ccc3c2)CC1 | CDK19 | binding | – | competition with immobilised ligand | 2 µM | inhibition | > 85%
O=C(Nc1cnn(-c2csc(C(=O)NC3COC3)c2)c1)Nc1c(F)cccc1Cl | CDK19 with cyclin C | enzyme activity | inhibitor | – | 5 µM | remaining activity | 96.2%
